Experimental data from ChEMBL document CHEMBL3414501, “New platelet aggregation inhibitors based on pyridazinone moiety” (Eur J Med Chem, 2015).
The source made the active and inactive calls. The calls are words filed in the database; no cut-off is given here.

How the values were obtained:
Format in all cases: functional, cell-based
[1] = Antiplatelet activity in human platelet assessed as inhibition of collagen-induced platelet aggregation incubated for 5 mins prior to collagen challenge measured over 5 mins by turbidimetric method
In short: (§1)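 Washed human platelets from buffy coat, resuspended in Tyrode-HEPES pH 7.4 with 2 mM CaCl2. Compound in DMSO preincubated with platelets, then collagen (2-4 μg/mL), CRP, thrombin, U-46619 or ionomycin added. Light transmission followed over 5 min in a dual-channel aggregometer (Born turbidimetry); aggregation taken as maximal transmission change. Non-collagen agonists tested at 20 μM compound; at least four experiments in duplicate.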

[2] = test system: Platelet; experiment: Antiplatelet activity in human platelet assessed as inhibition of CRP-XL-induced phosphotyrosine level incubated for 5 mins prior to CRP-XL challenge measured after 5 mins by immunodot blot analysis
In short: (§2)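 Washed platelets from donor buffy coat in modified Tyrode-HEPES (pH 7.4, 2 mM Ca2+), pre-incubated 5 min with DMSO or compound. Flow cytometry: CRP-XL stimulation with FITC-PAC-1 for 15 min at room temperature, 10,000 events, PAC-1 mean fluorescence and % positive platelets. Phosphotyrosine: CRP-XL 5 μg/mL, SDS/EDTA (2%/1 mM final) lysates, immunodot blot with 4G10, HRP secondary, chemiluminescence.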

[3] = test system: Platelet; experiment: Antiplatelet activity in human platelet assessed as inhibition of ionomycin-induced platelet aggregation at 20 uM incubated for 5 mins prior to U-46619 challenge measured over 5 mins by […]; settings: in the assay text read “ionomycin challenge” for “U-46619 challenge”; in short: as §1
[4] = test system: Platelet; experiment: Antiplatelet activity in human platelet assessed as inhibition of CRP-XL-induced activated Gp2b/3a expression incubated for 5 mins prior to CRP-XL challenge measured after 15 mins by flow cytometry; in short: as §2
[5] = test system: Platelet; experiment: Antiplatelet activity in human platelet assessed as inhibition of U-46619-induced platelet aggregation at 20 uM incubated for 5 mins prior to U-46619 challenge measured over 5 mins by […]; in short: as §1
[6] = test system: Platelet; experiment: Antiplatelet activity in human platelet assessed as inhibition of CRP-XL-induced platelet aggregation at 20 uM incubated for 5 mins prior to CRP-XL challenge measured over 5 mins by […]; in short: as §1
[7] = test system: Platelet; experiment: Antiplatelet activity in human platelet assessed as inhibition of thrombin-induced platelet aggregation at 20 uM incubated for 5 mins prior to thrombin challenge measured over 5 mins by […]; in short: as §1

SMILES | IC50 [1] [µM] | other results
O=c1cc2c(n[nH]1)CCCO2 | > 100 | –
O=c1cc(CBr)cnn1Cc1ccccc1 | > 100 | –
O=c1cc(CO)cnn1Cc1ccccc1 | > 100 | –
O=c1c(CBr)ccnn1Cc1ccccc1 | > 100 | –
O=c1c(CO)ccnn1Cc1ccccc1 | > 100 | –

Now from value to molecule, other results behind:

IC50 [1] [µM] | SMILES | other results
> 100 | O=C1CC2OCCCC2=NN1 (configuration not stated) | –
70.6 | O=C1CC2OCCC2=NN1 (configuration not stated) | –
0.55 | CC(C)(C)[Si](OCc1cnn(Cc2ccccc2)c(=O)c1)(c1ccccc1)c1ccccc1 | inhibition [2]: Dose-dependent effect; inhibition [3]: inactive; inhibition [4]: Active; inhibition [5]: inactive; inhibition [6]: Active; inhibition [7]: inactive
17.5 | O=c1c(COCc2ccccc2)ccnn1Cc1ccccc1 | –
1.31 | CC(C)(C)[Si](OCc1ccnn(Cc2ccccc2)c1=O)(c1ccccc1)c1ccccc1 | –
3.75 | O=c1cc(COCc2ccccc2)cnn1Cc1ccccc1 | –
